# An excerpt weighted towards active compounds, which were near 11% of everything screened.
# TNAP act DEA: activates human TNAP at intermediate phosphate acceptor concentration; P05186; purified TNAP, CDP-star luminescence, 100 mM DEA, 30 min; stronger effect = higher value; scale: 0 levamisole-inhibited, 1 vehicle-only enzyme; activation factor at 20 µM; 64,000 tested, under 10 active; AID 813;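 active = activation factor of at least 2 at 20 µM, relative to controls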
# S1P1 ag pot: activates or potentiates agonism at human S1P1 receptor; S1P1 CRE-bla cells, forskolin, beta-lactamase FRET, potentiator mode; S1P1 agonist co-added at EC20, 2 nM; 100% = saturating reference agonist, 0% = basal; actives 0.57% (n = 56,000); P21453; AID 449; activation, % at 9.5 µM;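 active = activation above a cutoff set at the mean activation of all tested compounds plus 3 SD, cut at about 54% in these data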;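 also: forskolin at 4 µM as EC80 and the EC20 agonist is SEW2871; 100% = SEW2871 at its EC100 plus forskolin at EC80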
# S1P3 ag: activates the human S1P3 receptor | Q99500 | S1P3 NFAT-BLA reporter cells, agonism, FRET ratio; relative to 1 µM S1P, basal subtracted | activation, % at 4.5 µM | actives 0.1% (n = 60,000) | AID 373;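 active = activation above the screen-wide mean plus 3 SD, cut at about 4.5% in these data, passing the limit was not always enough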
# Target sequence (Q99500 whole entry, looked up): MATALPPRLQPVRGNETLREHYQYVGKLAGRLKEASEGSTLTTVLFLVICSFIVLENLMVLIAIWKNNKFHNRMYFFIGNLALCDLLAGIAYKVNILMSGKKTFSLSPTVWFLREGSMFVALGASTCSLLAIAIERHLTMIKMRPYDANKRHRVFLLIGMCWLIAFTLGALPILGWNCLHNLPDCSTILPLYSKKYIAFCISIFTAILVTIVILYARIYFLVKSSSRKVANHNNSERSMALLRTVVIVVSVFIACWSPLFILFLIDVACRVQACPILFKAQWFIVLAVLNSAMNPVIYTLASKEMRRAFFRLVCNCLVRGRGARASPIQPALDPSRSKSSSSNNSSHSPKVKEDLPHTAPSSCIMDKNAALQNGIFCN
#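 Measure – % activation relative to 1 µM S1P (100%), per plate · System – stable CHO line with human S1P3, Gα16, NFAT-BLA reporter · Timing – cells plated overnight, compound 4 h 37 °C, substrate 2 h RT · Technique – fluorescent BLA substrate, ex 405 nm, em 460/535 nm ratio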
# M1 ag: agonists of M1 muscarinic receptor | B-score at 10 µM | actives 3% (n = 64,000) | CHO-M1 cells, Fluo-4 calcium fluorescence, agonist mode; stronger effect = higher value;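 active = fluorescence rise, raw or as B-score row- and column-corrected plate score, outside the 99.7% band of its plate's samples, either direction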
# D1 mod: allosteric modulators of human D1 dopamine receptor; HEK293 D1, CRE-luciferase, dopamine EC30 potentiation; actives deviate in either direction; B-score at 10 µM; actives 5.9% (n = 58,000);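 active = luminescence count or its row- and column-corrected plate score outside the 99.7% band of the plate's sample wells, on either side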
# M1 antag: antagonists of rat M1 muscarinic receptor | B-score at 10 µM | P08482 | CHO-M1 cells, Fluo-4 calcium, ACh EC80 antagonist mode; stronger effect = lower value | actives 3.4% (n = 64,000);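 active = calcium fluorescence response, raw or row-and-column corrected B-score, differing from the plate sample mean either way at a set confidence level, mostly lower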
# M1 ag confirm: confirmation of rat M1 muscarinic receptor agonists; shares compounds with M1 ag; CHO-M1 cells, Fluo-4 calcium fluorescence, agonist mode; actives lie on both sides; fluorescence change (max-min) at 10 µM; actives 19% (n = 1,700); AID 1488;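 active = fluorescence change differs from the solvent-only DMSO control mean at a set confidence level in both duplicate runs; inconclusive = differs from solvent-only control mean in just one of two runs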;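 also: an EC20 dose of acetylcholine follows compound addition during the same imaging run; raw fluorescence intensity difference in instrument units with no normalization to controls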
# M4 ag counter: activates rat M4 receptor in counter-screen for M1 agonists | shares compounds with M1 ag | AID 1741 | fluorescence change (max-min) at 10 µM | actives 9% (n = 1,700) | CHO M4/Gqi5 cells, Fluo-4 calcium fluorescence, agonist mode; actives lie on both sides;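 active = fluorescence change differing from the plate's solvent-only control wells at 99.7% confidence in both duplicates, whether higher or lower; inconclusive = differs from solvent controls in only one of two duplicates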
# Numbers without * were called inactive; ? = inconclusive; / = no result shown.
SMILES,TNAP act DEA,S1P1 ag pot,S1P3 ag,M1 ag,D1 mod,M1 antag,M1 ag confirm,M4 ag counter
COc1ccc(N2CCN(c3oc(COc4ccc(Cl)cc4Cl)nc3C#N)CC2)cc1,0.9,2,0,0.094,-0.2,-0.037,/,/
Cc1ccc(S(=O)(=O)N2CCN(S(C)(=O)=O)C2c2ccccc2)cc1 (stereo not given),0.8,-11,-1,2.7*,-0.88,0.084,-41*,?
Clc1ccc2[nH]c3c(NCC4CCCO4)ncnc3c2c1 (stereo not given),1,35,0,7.7*,-2.9,-2.3,1,-29
CCCCn1c(=NC(=O)c2ccc3c(c2)OCO3)c(C#N)cc2c(=O)n3cccc(C)c3nc21,0.9,-18,0,13*,2,-0.87,?,-44
CCOC(=O)C1=C(N)n2c(s/c(=C/c3ccco3)c2=O)=C(C(=O)OC)C1c1ccco1 (stereo not given),0.9,-24,1,-1.1,1.5,0.48,/,/
Cc1nc(NC(C)c2ccccc2)c2oc3ccccc3c2n1 (stereo not given),0.9,69,-1,3.3*,1.5,-0.25,-22,-20
CCOC(=O)c1cc(-c2ccc(/C=N\n3cnnc3)o2)ccc1Cl,1,16,0,4.9*,0.31,-0.34,-27*,-42
CC(=O)N1CCc2c(sc(NC(=O)C3CC3)c2-c2nc3ccccc3s2)C1,0.9,-38,1,6.1*,-0.88,-1.4,11,?
Cc1c(C(=O)N2CCc3ccccc3C2)sc2nc(-c3ccccc3)cn12,/,-12,0,2.4*,0.39,-0.5,-16,?
CC(=O)N(Cc1ccccc1)c1ncc2c(n1)c(=O)c(C#N)c1ccccn12,0.9,9,0,4*,0.4,-0.029,64*,38
Cc1ccccc1-n1c(SC/C(O)=C(\C#N)c2nc3ccccc3[nH]2)nnc1-c1ccncc1,1,/,/,3.9*,0.76,-0.047,4.6,-4.6
COC(=O)CSc1nnc(-c2ccncc2)n1N,0.9,/,/,4.5*,0.028,1.9,?,-46
O=S(=O)(NCCCCCNS(=O)(=O)c1ccccc1)c1ccccc1,1,3,-1,-1.7*,1.2,-1.3,16,-6.8
CCCCc1nc(NCC2CCCO2)c(C#N)c2c1COC(C)(C)C2 (stereo not given),0.9,-12,-5,0.25,/,-0.16,/,/
CN(CC(=O)Nc1ccc(C#N)cc1)Cc1ccc(Cl)cc1,1,17,1,-0.89,0.47,0.1,/,/
O=C(CSc1nnc(COc2ccccc2Cl)o1)NC(=O)NC1CCCC1,/,18,-1,0.79,-1.3,-0.72,/,/
CCCNS(=O)(=O)c1ccc(OCC(=O)NCc2ccc3c(c2)OCO3)cc1,0.9,-11,-1,0.65,0.47,0.33,/,/
O=C(COc1cccc(NC(=O)c2ccco2)c1)c1ccccc1,1,2,0,1.4,0.59,-0.86,/,/
O=C(OCC(=O)N1CCN(C(=O)c2ccco2)CC1)c1ccccc1C(=O)c1ccc(Cl)cc1,0.9,-37,1,-0.1,0.018,0.66,/,/
COc1ccc2nc(N3CCC(O)CC3)c(C#N)cc2c1,1.1,-6,-1,55*,1.3,-0.29,198*,166*
COc1ccc(-c2c3c(=O)n(C)c(=O)n(C)c3cn2Cc2ccccn2)cc1,0.9,-5,-2,-0.39,-1.1,-0.27,/,/
O=C(CSCC(=O)N1CCCCC1)Nc1nc(-c2ccc(Cl)s2)cs1,0.9,42,-2,4.8*,/,-0.59,?,-30
COCCCn1c(SCC(=O)n2c(C)c(C)c3ccccc32)nnc1-c1ccoc1C,0.9,4,-1,0.51,-1.1,0.64,/,/
COc1ccc(C2C(C(=O)N3CCOCC3)CCC(=O)N2c2cc(OC)c(OC)c(OC)c2)cc1 (stereo not given),0.9,/,/,1.4,/,1.3,/,/
COc1ccc(CCNC2=NCC(C)S2)cc1 (stereo not given),0.8,-4,-1,31*,/,-1.6,-4.9,?
SMILES,TNAP act DEA,S1P1 ag pot,S1P3 ag,M1 ag,D1 mod,M1 antag,M1 ag confirm,M4 ag counter
CNC(=O)C1CC(=O)N(Cc2ccccc2)C(=Nc2ccc(OC)cc2)S1 (stereo not given),1,0,-4,10*,-0.026,-0.82,?,?
CCOC(=O)C1CCN(C(=O)Nc2ccc3nc(-c4ccco4)c(-c4ccco4)nc3c2)CC1,0.8,/,/,84*,-1.5,-12*,392*,?
CCOc1cc(C(=O)Nc2ccc(N3CCN(S(C)(=O)=O)CC3)cc2)cc(OCC)c1OCC,0.9,/,0,0.01,0.73,0.055,/,/
O=C(CSCC(=O)N1CCCCC1)Nc1nc(-c2cccs2)cs1,0.9,60,0,5.7*,-2,-1.8,8.5,-11
O=c1cc(N2CCC3(CC2)OCCO3)[nH]c(=O)n1-c1ccc(Br)cc1,/,-5,0,0.41,-0.52,0.87,/,/
CC(=O)c1cccc(NC(=O)COc2ccc(S(=O)(=O)N3CCCCC3)cc2)c1,0.9,-1,-1,0.62,0.58,-1.3,/,/
CNc1ccccc1-c1nc2ccccc2n(C)c1=O,0.8,-6,-2,-0.24,/,-0.15,/,/
COC(=O)COc1ccc(S(=O)(=O)NCc2ccncc2)cc1,1.1,5,-1,2.7*,-2.4,-2*,-18,?
CCOC(=O)N1CCC(N2Cc3cccc(C(=O)Nc4ccc(OC)c(OC)c4)c3C2=O)CC1,0.9,-16,0,9*,-2.2*,-4*,-29,-37
CC(Nc1ncnc2nc[nH]c12)c1ccccc1 (stereo not given),1.1,-7,-1,2.8*,-0.81,0.32,-14,-29
Cc1cc(Nc2ccc(Br)c(C)c2)n2nc(C)nc2n1,1,-39,-1,4.7*,/,-0.0012,?,-39
Cc1ccc(OCCNC(=O)c2ccco2)cc1C,1,-20,-1,1.1,0.41,0.72,/,/
CCCOc1nc2c(c(=O)n(C)c(=O)n2C)n1Cc1cccc2ccccc12,0.9,/,/,3.6*,-0.95,-0.7,?,-32
CCOC(=O)c1c(Nc2nc(C)c(C(=O)NC)s2)sc(C)c1C,1,-2,0,-0.018,3.8,-0.48,/,/
COc1ccc(C(C)=O)c(Oc2nc(CN3CCOCC3)nc3scc(-c4cccs4)c23)c1,1,-25,0,45*,0.72,-1.3,-14,-47

# Assay outcomes (PubChem BioAssay)
